Columns and labels:
CAL-27 [1] = experiment: Potentiation of 0.5 uM cisplatin-induced cytotoxicity against human CAL27 cells assessed as decrease in cell viability measuring combination index at 700 uM preincubated for 48 hrs followed by cisplatin treatment measured after 72 hrs by MTT assay; assay type: functional; conditions: in the assay text read “at 700 nM” for “at 700 uM”
How it was run: (§1)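 Cal27 and cisplatin-resistant Cal27CisR cells were preincubated with the HDAC inhibitor for 48 h, then given cisplatin in combination. Viability was read by MTT after 72 h. The combination index was computed by the Chou–Talalay method: CI > 1 is antagonism, CI = 1 is additive, and CI < 0.9 is synergism. Points with fraction affected below 0.20 were flagged.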

CAL-27 [2] = experiment: Potentiation of 2 uM cisplatin-induced cytotoxicity against human CAL27 cells assessed as decrease in cell viability by measuring combination index at 800 uM preincubated for 48 hrs followed by cisplatin treatment measured after 72 hrs by MTT assay; assay type: functional; conditions: in the assay text read “at 800 nM” for “at 800 uM”
How it was run: (§2)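 HDAC inhibitor was added 48 h before cisplatin, then cells were exposed to cisplatin for 72 h and viability was read by MTT assay. Combination index was computed by the Chou–Talalay method: CI > 1 is antagonism, CI = 1 additive, CI < 0.9 synergism. Points with fraction affected below 0.20 were flagged.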

CAL-27 [3] = experiment: Potentiation of 0.5 uM cisplatin-induced cytotoxicity against human CAL27 cells assessed as decrease in cell viability by measuring combination index at 800 uM preincubated for 48 hrs followed by cisplatin treatment measured after 72 hrs by MTT assay; assay type: functional; how it was run: as §1
CAL-27 [4] = experiment: Potentiation of 1 uM cisplatin-induced cytotoxicity against human CAL27 cells assessed as decrease in cell viability by measuring combination index at 500 uM preincubated for 48 hrs followed by cisplatin treatment measured after 72 hrs by MTT assay; assay type: functional; how it was run: as §2
[5] = target: T1, Histone deacetylase 1/6 (Homo sapiens) (UniProt Q13547+Q9UBN7); experiment: Inhibition of HDAC1/HDAC6 in human Cal27CisR cells assessed as potentiation of 3.16 uM cisplatin-induced cytotoxicity by measuring combination index at 600 nM preincubated for 48 hrs followed by cisplatin treatment measured after 72 hrs by MTT assay
T1 sequence (Q13547 whole entry, looked up, one chain of several): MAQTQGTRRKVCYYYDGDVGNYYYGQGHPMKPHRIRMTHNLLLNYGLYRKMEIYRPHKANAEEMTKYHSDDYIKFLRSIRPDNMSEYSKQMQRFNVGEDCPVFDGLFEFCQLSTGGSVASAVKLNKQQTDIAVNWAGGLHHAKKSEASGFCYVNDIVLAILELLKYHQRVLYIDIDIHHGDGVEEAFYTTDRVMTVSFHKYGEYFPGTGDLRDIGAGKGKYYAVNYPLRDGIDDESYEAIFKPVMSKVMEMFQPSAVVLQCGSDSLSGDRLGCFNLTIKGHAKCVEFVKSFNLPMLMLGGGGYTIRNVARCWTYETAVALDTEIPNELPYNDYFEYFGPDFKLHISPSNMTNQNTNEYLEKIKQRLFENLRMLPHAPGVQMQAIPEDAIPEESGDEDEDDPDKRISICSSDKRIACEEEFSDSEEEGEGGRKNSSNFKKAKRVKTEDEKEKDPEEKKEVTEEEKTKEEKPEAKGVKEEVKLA

[6] = target: T1, Histone deacetylase 1/6 (Homo sapiens); experiment: Inhibition of HDAC1/HDAC6 in human Cal27CisR cells assessed as potentiation of 3.16 uM cisplatin-induced cytotoxicity by measuring combination index at 700 nM preincubated for 48 hrs followed by cisplatin treatment measured after 72 hrs by MTT assay
Histone deacetylase 8 = target: T2, Histone deacetylase 8 (Homo sapiens, UniProt Q9BY41); experiment: Inhibition of human HDAC8 using Z-L-Lys(epsilon-trifluoroacetyl)-AMC as substrate measured after 90 mins by fluorescence assay
T2 sequence (Q9BY41 whole entry): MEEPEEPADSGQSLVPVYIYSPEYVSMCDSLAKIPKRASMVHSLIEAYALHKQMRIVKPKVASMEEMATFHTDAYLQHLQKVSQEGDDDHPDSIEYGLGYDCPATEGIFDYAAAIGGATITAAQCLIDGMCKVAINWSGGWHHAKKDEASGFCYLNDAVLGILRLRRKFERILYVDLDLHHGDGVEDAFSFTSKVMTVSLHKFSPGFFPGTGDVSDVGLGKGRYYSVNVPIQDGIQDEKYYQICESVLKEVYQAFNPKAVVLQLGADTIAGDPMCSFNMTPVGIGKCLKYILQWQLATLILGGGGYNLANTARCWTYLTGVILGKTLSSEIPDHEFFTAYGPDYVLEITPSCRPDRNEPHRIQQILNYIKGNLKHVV

[7] = target: T3, Protein deacetylase HDAC6 (Homo sapiens, UniProt Q9UBN7); experiment: Inhibition of full length human recombinant N-terminal GST-tagged HDAC6 expressed in baculovirus infected sf9 cells Z-(Ac)Lys-AMC as substrate measured after 90 mins by fluorescence assay
T3 sequence (Q9UBN7 whole entry): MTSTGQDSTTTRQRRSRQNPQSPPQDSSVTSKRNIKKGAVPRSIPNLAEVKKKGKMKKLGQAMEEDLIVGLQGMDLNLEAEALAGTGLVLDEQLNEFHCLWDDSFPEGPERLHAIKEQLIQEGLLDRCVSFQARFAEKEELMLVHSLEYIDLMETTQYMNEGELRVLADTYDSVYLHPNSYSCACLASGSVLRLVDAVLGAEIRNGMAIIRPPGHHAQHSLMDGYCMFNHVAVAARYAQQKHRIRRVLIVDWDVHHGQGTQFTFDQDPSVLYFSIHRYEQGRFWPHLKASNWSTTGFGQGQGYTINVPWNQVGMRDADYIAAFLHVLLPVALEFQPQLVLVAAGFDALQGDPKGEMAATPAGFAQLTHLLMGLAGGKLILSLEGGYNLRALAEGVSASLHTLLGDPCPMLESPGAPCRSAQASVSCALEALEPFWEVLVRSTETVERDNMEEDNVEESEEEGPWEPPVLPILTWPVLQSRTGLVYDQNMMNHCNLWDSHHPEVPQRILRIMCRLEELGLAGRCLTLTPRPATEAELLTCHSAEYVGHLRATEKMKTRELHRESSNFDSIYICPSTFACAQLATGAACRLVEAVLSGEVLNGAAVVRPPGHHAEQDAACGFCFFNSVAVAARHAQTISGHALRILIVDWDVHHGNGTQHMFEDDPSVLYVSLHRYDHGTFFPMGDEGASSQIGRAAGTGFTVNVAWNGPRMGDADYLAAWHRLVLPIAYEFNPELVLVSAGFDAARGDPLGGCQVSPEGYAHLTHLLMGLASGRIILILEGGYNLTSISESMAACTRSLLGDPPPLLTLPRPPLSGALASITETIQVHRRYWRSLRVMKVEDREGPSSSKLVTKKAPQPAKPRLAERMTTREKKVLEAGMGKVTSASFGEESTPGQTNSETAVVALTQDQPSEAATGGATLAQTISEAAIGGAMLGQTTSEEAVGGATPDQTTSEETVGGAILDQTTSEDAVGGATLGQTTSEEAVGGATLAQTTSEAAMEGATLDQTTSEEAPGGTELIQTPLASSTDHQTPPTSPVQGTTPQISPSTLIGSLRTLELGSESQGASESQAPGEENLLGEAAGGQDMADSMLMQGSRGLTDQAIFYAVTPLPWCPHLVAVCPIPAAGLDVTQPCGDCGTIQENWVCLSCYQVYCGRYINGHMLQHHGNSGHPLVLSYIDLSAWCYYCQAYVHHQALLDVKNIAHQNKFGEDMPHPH

[8] = target: T1, Histone deacetylase 1/6 (Homo sapiens); experiment: Inhibition of HDAC1/HDAC6 in human Cal27CisR cells assessed as potentiation of 10 uM cisplatin-induced cytotoxicity by measuring combination index at 800 nM preincubated for 48 hrs followed by cisplatin treatment measured after 72 hrs by MTT assay
CAL-27 [9] = experiment: Potentiation of 1 uM cisplatin-induced cytotoxicity against human CAL27 cells assessed as decrease in cell viability by measuring combination index at 600 uM preincubated for 48 hrs followed by cisplatin treatment measured after 72 hrs by MTT assay; assay type: functional; how it was run: as §2

IC50 (Histone deacetylase 8)	IC50 [7]	Compound	CI (CAL-27 [1])	CI (CAL-27 [2])	CI (CAL-27 [3])	CI (CAL-27 [4])	CI [5]	CI [6]	CI [8]	CI (CAL-27 [9])
1540 nM	2.8 nM	COc1cc(NC(=O)NOCCCCCC(=O)NO)c2nc(OC)cc(C)c2c1	0.7	0.66	0.79	0.5	0.24	0.28	0.23	0.53
1080 nM	6.1 nM	COc1cc(NC(=O)NOCCCCCC(=O)NO)c2ncccc2c1	0.97	0.43	0.93	0.67	< 0.2	0.56	0.35	0.57
1220 nM	24.8 nM	COc1cc(NC(=O)NOCCCCCC(=O)NO)c2nccc(C)c2c1	0.57	0.38	0.51	0.37	0.51	0.28	0.23	0.37
